Results on 15 compounds are retold here after ChEMBL document CHEMBL4219116, “Adenosine analogs bearing phosphate isosteres as human MDO1 ligands” (Bioorg Med Chem, 2018).

Each structure is given as a SMILES string. pKd: −log10 of the molar value. The source made the active and inactive calls. No cut-off for these calls is given here. Bounds are passed on as bounds.

Test [1] deals with T1, ADP-ribose glycohydrolase MACROD1 (Homo sapiens, UniProt Q9BQ69).
T1 sequence (Q9BQ69 whole entry): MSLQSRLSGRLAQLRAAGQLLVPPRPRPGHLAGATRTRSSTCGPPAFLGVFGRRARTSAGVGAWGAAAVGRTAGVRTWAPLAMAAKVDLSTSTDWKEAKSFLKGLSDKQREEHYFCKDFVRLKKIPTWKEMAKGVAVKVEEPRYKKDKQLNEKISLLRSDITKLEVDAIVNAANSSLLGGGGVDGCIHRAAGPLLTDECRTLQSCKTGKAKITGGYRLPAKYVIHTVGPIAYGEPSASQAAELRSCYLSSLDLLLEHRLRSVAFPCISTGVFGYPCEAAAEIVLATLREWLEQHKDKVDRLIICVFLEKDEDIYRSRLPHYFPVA
The experiment in a line: Binding affinity to human MDO1 by ITC.

For test [2], the target named is T2, ADP-ribose glycohydrolase MACROD1 (Homo sapiens) (UniProt Q9BQ69).
T2 sequence (whole entry): T1 sequence (Q9BQ69 whole entry)
In words: Inhibition of recombinant human N-terminal His6-tagged MDO1 (58 to 325 residues) expressed in Escherichia coli Rosetta2 (DE3) using mono-biotin-ADP-ribosylated SRPK2 as substrate after 16 hrs by Western blot analysis. Summed up: (§1)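 Substrate was SRPK2 mono-biotin-ADP-ribosylated by ARTD10. 2 μM substrate, 2 μM MDO1 and 0.8–1 mM compound were incubated 16 h in 25 mM HEPES pH 7.5, 100 mM NaCl. The reaction was stopped with Laemmli buffer at 95 °C for 5 min, then run on SDS-PAGE and blotted. Detection used streptavidin-HRP with chemiluminescence. Readout was qualitative, against SRPK2-alone and no-inhibitor controls.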

In test [3] the target is T2, ADP-ribose glycohydrolase MACROD1 (Homo sapiens). The experiment in a line: Binding affinity to human MDO1 assessed as change in melting temperature by DSF method. Put shortly:
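Thermal shift read-out: a hydrophobic reporter dye binds the exposed protein core as the protein denatures with rising temperature. ΔTm is taken as the stabilization by ligand.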

Test [4] shares this target. In words: Inhibition of recombinant human N-terminal His6-tagged MDO1 (58 to 325 residues) expressed in Escherichia coli Rosetta2 (DE3) at 0.8 mM using mono-biotin-ADP-ribosylated SRPK2 as substrate after 16 hrs by Western blot analysis. Summed up:
as §1

For test [5] the target is unchanged. The experiment in a line: Inhibition of recombinant human N-terminal His6-tagged MDO1 (58 to 325 residues) expressed in Escherichia coli Rosetta2 (DE3) at 6.6 mM using mono-ADP-ribosylated SRPK2 as substrate after 1 hr 20 mins by Alphascreen assay. Summed up: (§2)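 AlphaScreen hydrolysis assay run in quadruplicate, with compound from 6.6 mM to 0.66 μM in half-log dilutions. MDO1 or MDO2 (800 nM final) was added, then mono-ADP-ribosylated SRPK2 (50 nM final), and incubated 1 h 20 min at room temperature. Acceptor/donor beads (5 μg/ml final) were added for 3 h in the dark before reading luminescence.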

Test [6] deals with T3, ADP-ribose glycohydrolase MACROD2 (Homo sapiens) (UniProt A1Z1Q3).
T3 sequence (whole entry): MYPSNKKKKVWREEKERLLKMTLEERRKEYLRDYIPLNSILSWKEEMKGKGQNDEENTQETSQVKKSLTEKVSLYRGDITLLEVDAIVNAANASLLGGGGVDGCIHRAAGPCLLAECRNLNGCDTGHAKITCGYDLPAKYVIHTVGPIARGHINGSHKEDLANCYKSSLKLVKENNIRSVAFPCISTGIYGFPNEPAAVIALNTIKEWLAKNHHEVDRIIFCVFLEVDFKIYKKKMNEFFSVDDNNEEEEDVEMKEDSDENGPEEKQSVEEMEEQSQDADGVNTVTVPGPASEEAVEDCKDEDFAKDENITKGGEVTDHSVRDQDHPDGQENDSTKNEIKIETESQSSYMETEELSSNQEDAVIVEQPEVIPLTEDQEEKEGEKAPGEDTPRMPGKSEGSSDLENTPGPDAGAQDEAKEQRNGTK
In words: Inhibition of recombinant MDO2 (7 to 243 residues) (unknown origin) expressed in Escherichia coli Rosetta2 (DE3) at 6.6 mM using mono-ADP-ribosylated SRPK2 as substrate after 1 hr 20 mins by Alphascreen assay. Put shortly:
as §2

Test [7] deals with T2, ADP-ribose glycohydrolase MACROD1 (Homo sapiens). In words: Inhibition of recombinant human N-terminal His6-tagged MDO1 (58 to 325 residues) expressed in Escherichia coli Rosetta2 (DE3) at 1 mM using mono-biotin-ADP-ribosylated SRPK2 as substrate after 16 hrs by Western blot analysis. Summed up: as §1

In turn, `Nc1ncnc2c1ncn2[C@@H]1O[C@H](COP(=O)(O)OP(=O)(O)OC[C@@H]2O[C@H](O)[C@@H](O)[C@H]2O)[C@@H](O)[C@H]1O` had a pKd in test [1] of 6.05. Further, the inhibition result in test [2] is “Active”. Besides, the ΔTm in test [3] worked out at 5 °C. In the case of `Nc1ncnc2c1ncn2[C@@H]1O[C@H](CNc2c(NCc3ccc(F)cc3)c(=O)c2=O)[C@@H](O)[C@H]1O`, in test [4], the inhibition entry was “inactive”. Take `Nc1ncnc2c1ncn2[C@@H]1O[C@H](CNc2c(Nc3cccc(O)c3)c(=O)c2=O)[C@@H](O)[C@H]1O`: the inhibition entry in test [4] was “inactive”. For the compound `Nc1ncnc2c1ncn2C1OC(CNC(=O)[C@H](CO)NC(=O)OCC2c3ccccc3-c3ccccc32)[C@@H](O)C1O` (single isomer, unassigned), the inhibition entry in test [4] is “Active”. For the same compound, the inhibition result in test [5] and in test [6] was “inactive” each time. Turning to `Nc1ncnc2c1ncn2[C@@H]1O[C@H](CNc2c(NCc3ccccc3)c(=O)c2=O)[C@@H](O)[C@H]1O`, the inhibition result in test [7] is “inactive”. On to `COc1ccc(CNc2c(NC[C@H]3O[C@@H](n4cnc5c(N)ncnc54)[C@H](O)[C@@H]3O)c(=O)c2=O)cc1`, for which the inhibition entry in test [7] was “inactive”.

On to `Nc1ncnc2c1ncn2[C@@H]1O[C@H](COP(=O)(O)OP(=O)(O)O)[C@@H](O)[C@H]1O`, for which the inhibition entry in test [2] was “inactive”. Further, the shift in melting temperature (ΔTm) in test [3] was less than 1 °C.

Regarding `Nc1ncnc2c1ncn2C1OC(CNC(=O)[C@@H](N)CO)[C@@H](O)C1O` (single isomer, unassigned), in test [7], the inhibition entry is “inactive”. On the same count and under the same terms, with `Nc1ncnc2c1ncn2C1OC(CNC(=O)Cc2nnn[nH]2)[C@@H](O)[C@H]1O` (single isomer, unassigned) the entry was “inactive”; with `Nc1ncnc2c1ncn2C1OC(CNC(=O)CSc2nnnn2-c2ccccc2)[C@@H](O)[C@H]1O` (single isomer, unassigned), “inactive”. Consider `CCCCNc1c(NC[C@H]2O[C@@H](n3cnc4c(N)ncnc43)[C@H](O)[C@@H]2O)c(=O)c1=O`, for which the inhibition entry in test [4] was “inactive”.

`Nc1ncnc2c1ncn2C1OC(CNC(=O)[C@H](CC(=O)O)NC(=O)OCC2c3ccccc3-c3ccccc32)[C@@H](O)C1O` (single isomer, unassigned): the inhibition entry in test [7] was “inactive”. For `Cc1ccc(CNc2c(NC[C@H]3O[C@@H](n4cnc5c(N)ncnc54)[C@H](O)[C@@H]3O)c(=O)c2=O)cc1`, the inhibition result in test [5] and in test [6] was “inactive” in each case. In addition, the inhibition entry in test [7] was “Active”. With `Nc1ncnc2c1ncn2[C@@H]1O[C@H](CNc2c(Nc3cccc([N+](=O)[O-])c3)c(=O)c2=O)[C@@H](O)[C@H]1O`, the inhibition entry in test [4] was “inactive”. In the case of `Nc1ncnc2c1ncn2[C@@H]1O[C@H](COP(=O)(O)O)[C@@H](O)[C@H]1O`, in test [2], the inhibition result is “inactive”. For the same compound, in test [3], the shift in melting temperature (ΔTm) is less than 1 °C.
